# Most compounds without a hit are left out; they make up all but 1.8% or so of the library.
# GRK2 inh = blocks RNA aptamer binding to human GRK2; P25098; bead flow cytometry, FAM-aptamer displacement from GRK2; inhibition of aptamer binding, % at 10 µM; 330,000 tested, 0.59% active; AID 488847;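 active = inhibition of aptamer binding above 40%, roughly 3 SD of noise, on plates passing a quality check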;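 also: median bead fluorescence of bound FAM aptamer so fluorescent compounds give negative values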
# Target sequence (P25098 whole entry, looked up): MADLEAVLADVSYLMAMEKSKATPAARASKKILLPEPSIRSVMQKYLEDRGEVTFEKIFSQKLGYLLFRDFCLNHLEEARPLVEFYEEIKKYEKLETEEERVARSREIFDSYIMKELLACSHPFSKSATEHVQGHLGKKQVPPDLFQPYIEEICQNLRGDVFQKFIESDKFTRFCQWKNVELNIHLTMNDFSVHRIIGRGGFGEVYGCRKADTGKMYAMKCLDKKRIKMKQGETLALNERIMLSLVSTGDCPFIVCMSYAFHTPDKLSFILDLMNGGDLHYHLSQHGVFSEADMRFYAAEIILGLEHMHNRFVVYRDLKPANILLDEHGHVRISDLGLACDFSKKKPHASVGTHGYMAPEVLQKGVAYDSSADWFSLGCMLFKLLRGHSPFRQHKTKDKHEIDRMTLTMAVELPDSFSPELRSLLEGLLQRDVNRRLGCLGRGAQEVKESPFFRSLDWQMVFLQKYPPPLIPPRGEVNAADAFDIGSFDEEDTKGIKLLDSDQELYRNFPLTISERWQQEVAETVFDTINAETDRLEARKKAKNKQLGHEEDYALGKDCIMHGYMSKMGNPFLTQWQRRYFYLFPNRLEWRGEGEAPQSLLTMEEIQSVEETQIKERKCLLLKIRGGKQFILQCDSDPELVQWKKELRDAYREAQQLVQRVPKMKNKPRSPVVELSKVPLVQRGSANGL
# CAL PDZ FP-1 = blocks peptide binding to the human CAL PDZ domain | Q9HD26 | purified CAL PDZ, TMR-peptide fluorescence polarization, 1 h | inhibition, % at 24.9 µM | 300,000 tested, 0.92% active | AID 602252;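 active = mean inhibition of at least 30% with at least half of replicates also reaching 30%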;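 also: 0% = DMSO neutral control and 100% = excess unlabeled competitor peptide PRC23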
# ARNT-TACC3 inh = disruptors of human ARNT/TACC3 interaction. AlphaScreen His-ARNT PAS-B/GST-TACC3 binding, luminescence; TACC3 fragment carries E629A point mutation. 390,000 tested, 0.66% active. inhibition, % at 9.99 µM. AID 623870;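 active = mean inhibition of replicates at least 50% and at least half of replicates each reaching 50%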;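 also: 0% = complete ARNT plus TACC3 wells and 100% = ARNT alone without TACC3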
# CAL PDZ FP-2 = blocks peptide binding to human CAL PDZ domain; inhibition, % at 20 µM; purified CAL PDZ, TMR-peptide fluorescence polarization, 1 h; Q9HD26; 330,000 tested, 0.02% active; AID 504414;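 active = highest replicate inhibition of at least 40%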;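 also: plate controls were DMSO neutral control wells for no effect and unlabeled competitor peptide control wells for full effect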
#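 Control set: unlabelled peptide and DMSO controls / Material: purified CerCALP PDZ construct / Timing: 1 h incubation at room temperature before polarization reading / Doses: 20 µM, one dose / Detection: fluorescence polarization (mP)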
# Tn6 DDE FP = disrupts Tn6 cyclic peptide binding to fibrin D-Dimer-E complex. Fibrin DD(E) TRITC-Tn6 fluorescence polarization displacement. inhibition, % at 8.3 µM. 370,000 tested, 0.21% active;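 active = inhibition above a per-campaign cutoff: mean of compounds within control limits plus 3 SD, cut at about 15% in these data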;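 also: 0% = median of all compound wells on the plate and 100% = blocking peptide control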
# Tn7 DDE FP = inhibitors of Tn7 peptide binding to human fibrin DD(E) | P02675 | FP displacement of FITC-Tn7 peptide from fibrin DD(E); 0% = median of compound wells per plate | inhibition, % at 8.3 µM | 370,000 tested, 0.13% active | AID 720508;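 active = inhibition above the mean of compounds falling within the control limits plus 3 SD of them, cut at about 14% in these data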;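 also: 0% = plate median of compound wells and 100% = 10 µM Aha-Tn7 peptide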
#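 Test system: human clot-derived fibrin DD(E) complex / Quantity: 2 µM final DD(E) protein / Incubation: 10 min plus 3 h, room temperature / Measured by: fluorescence polarization / Benchmarks: high control of 10 µM Aha-Tn7 peptide / Replicates: singlicate testing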
# Tn7 DDE conf = DD(E)-Tn7 binding inhibition, FP confirmation. shares compounds with Tn7 DDE FP. FP displacement of TRITC-Tn7 peptide from DD(E); 0% set at plate's compound-well median. inhibition, % at 8.3 µM. 460 tested, 5% active. AID 720628;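 active = inhibition above the campaign cutoff, the mean of compounds within control limits plus 3 SD, cut at about 14% in these data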;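 also: 100% = median FP of high control wells holding Aha-Tn7 inhibitor peptide; displacers lower polarization since freed probe rises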
# DDE Tn7 FP ctr = DD(E)-Tn7 binding inhibition, counter-screen | inhibition, % at 8.3 µM | 460 tested, 3% active | shares compounds with Tn7 DDE FP | fibrin DD(E), TRITC-Tn7 probe displacement, fluorescence polarization;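 active = inhibition above the cutoff, the mean of compounds lying between the control bounds plus 3 SD of those compounds, cut at about 17% in these data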;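 also: 0% = median of compound sample wells and 100% = excess unlabeled Aha-Tn7 peptide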
# Active calls of the source: *; nt = no result given.
SMILES,GRK2 inh,CAL PDZ FP-1,ARNT-TACC3 inh,CAL PDZ FP-2,Tn6 DDE FP,Tn7 DDE FP,Tn7 DDE conf,DDE Tn7 FP ctr
COc1c(Cl)cc(C(=O)NCc2ccco2)cc1Cl,0,2,-2,1,4,14*,11,7
O=C(N/N=C/c1ccc(Cl)cc1Cl)c1ccncc1,0,-6,10,-3,-5,-3,nt,nt
COc1cccc(NC(=O)CCC(=O)Nc2cccc(OC)c2)c1,0,-3,-4,0,1,-3,nt,nt
O=c1c2ccccc2nc2n1C(CBr)CN2 (stereo not drawn),0,4,-2,-1,-1,-2,nt,nt
C[C@@H]1CN([C@H](C)CO)C(=O)c2cc(NC(=O)Nc3cccc4ccccc34)ccc2O[C@H]1CN(C)S(=O)(=O)c1ccc(Cl)cc1,nt,nt,-3,nt,nt,nt,nt,nt
Cc1c(O)nc2ccccn2c1=O,2,-3,1,0,13,14*,1,-3
Cc1n[nH]c(C)c1CCCCOc1ccccc1[N+](=O)[O-],4,14,13,0,-12,-1,nt,nt
Cc1ccc(N2C(=O)c3cccc4c(N)ccc(c34)C2=O)c2cccnc12,0,3,-11,-1,0,19*,-33,5
CN(CC(=O)Nc1cccc(Cl)c1)S(=O)(=O)c1ccc2c(c1)n(C)c(=O)c(=O)n2C,6,4,0,-2,-1,4,nt,nt
COc1ccc(NC(=O)N(C)C[C@H]2OCCCC[C@@H](C)Oc3ccc(NC(=O)Cc4ccccc4)cc3C(=O)N([C@@H](C)CO)C[C@H]2C)cc1,nt,nt,6,nt,nt,nt,nt,nt
C[C@H]1CN([C@@H](C)CO)C(=O)c2cccc(NC(=O)c3cnccn3)c2O[C@@H]1CN(C)S(=O)(=O)c1cccs1,nt,nt,4,nt,nt,nt,nt,nt
O=C1[C@H](Cc2ccccc2)NCC=CC[C@H](c2ccco2)N1Cc1ccccc1,nt,nt,3,-1,-3,16*,2,-5
O=C1C2C3c4ccccc4C(c4ccccc43)C2C(=O)N1Cc1ccco1 (stereo not drawn),1,-6,3,0,1,4,nt,nt
CCc1ccccc1OCC(=O)Nc1cc(S(=O)(=O)N(CC)CC)ccc1N1CCOCC1,0,7,7,0,3,-4,nt,nt
c1ccc(-c2nn[nH]n2)cc1,2,nt,-8,0,5,6,nt,nt
Cc1ccc(S(=O)(=O)Nc2ccc3c(c2)C(=O)N([C@H](C)CO)C[C@@H](C)[C@@H](CN(C)S(=O)(=O)c2cn(C)cn2)OCCCC[C@H](C)O3)cc1,nt,nt,-7,nt,nt,nt,nt,nt
COC(=O)C(C(C)C)N(Cc1cc(OC)cc(OC)c1)S(=O)(=O)CCl (stereo not drawn),3,-3,-6,0,1,15*,0,-4
CSCCCNC(=O)c1oc(=O)c2ccccc2c1-c1ccc(C)cc1,nt,nt,nt,nt,7,15*,-2,-3
Cc1cc2nc3c(=O)n(C4CCCCC4)c(=O)[nH]c3nc2cc1N,nt,-2,nt,-2,-4,25*,17*,8
Cc1ccc(S(=O)(=O)C(C#N)c2nc3ccccc3nc2N2CCCC2)cc1 (stereo not drawn),2,-1,2,0,1,16*,3,2
CC(C)(CNc1ccc([N+](=O)[O-])cc1C#N)N1CCOCC1,2,-3,-6,-1,2,15*,5,2
COC(=O)c1sc(S(=O)(=O)N2CCN(c3ccccc3)CC2)c(C(=O)OC)c1C,0,0,-4,-1,1,14*,-2,-6
COc1ccccc1-c1cc(NC=O)c2ncc(-c3cccc(C(F)(F)F)c3)n2c1,nt,nt,nt,nt,3,3,nt,nt
CCCCCOc1ccc(CSc2n[nH]c(C)n2)cc1,2,3,-8,0,-7,-3,nt,nt
COc1ccc(/C=N/NC(=O)c2nonc2C)cc1,0,-3,-3,0,1,-1,nt,nt
O=C(C[C@@H]1CC[C@@H](NC(=O)Nc2cc(F)ccc2F)[C@@H](CO)O1)NCc1ccccn1,nt,nt,-13,nt,nt,nt,nt,nt
N/C(=N\OC(=O)Cc1ccc(-c2ccccc2)cc1)c1cccc([N+](=O)[O-])c1,0,-5,9,-1,5,14*,8,5
C[C@@H]1CN([C@@H](C)CO)C(=O)c2cc(NC(=O)Nc3cccc4ccccc34)ccc2O[C@@H]1CN(C)C(=O)Nc1ccc(C(F)(F)F)cc1,nt,nt,-1,nt,nt,nt,nt,nt
O=C(c1ccccc1)N1CCSc2sccc2C1=O,nt,-4,-4,-3,9,15*,5,-5
Nc1nc(-c2ccc(Cl)cc2)nn1C(=O)c1ccco1,1,-1,-7,0,-2,-1,nt,nt

# Bioassay records as filed in PubChem BioAssay.
